# Results pooled from the literature.
# Compare with care: the assays were run in different laboratories.
# DRD3: D(3) dopamine receptor (DRD3, Homo sapiens, UniProt P35462)
# GLP1R: Glucagon-like peptide 1 receptor (GLP1R, Homo sapiens, UniProt P43220)
# MDM4: Protein Mdm4 (MDM4, Homo sapiens, UniProt O15151)
SMILES,target,read-out,action,technique,setting,endpoint,value
CC(C)[C@H](NC(=O)[C@@H]1CSSC(C)(C)[C@H](NC(=O)[C@@H](N)CC(=O)O)C(=O)N[C@@H](Cc2ccccc2)C(=O)N[C@H](Cc2c[nH]c3ccccc23)C(=O)N[C@@H](CCCN)C(=O)N[C@@H](Cc2ccc(N)cc2)C(=O)N1)C(=O)O,"Urotensin-2 receptor (UTS2R, Homo sapiens, UniProt Q9UKP6)",ligand displacement,,radioligand,cell membranes,Ki,0.00269 µM
CP(=O)(O)CCC(N)C(=O)O (racemic),"Glutamine synthetase (glnA, Escherichia coli K-12, UniProt P0A9C5)",enzyme activity,inhibitor,,,Ki,0.8 µM
CC(C)[C@@H](Nc1nc(Cl)nc2c1ncn2[C@H]1[C@H](O)[C@H](O)[C@]2(CN)C[C@H]12)C1CC1,DRD3,ligand displacement,,radioligand,,Ki,3.47 µM
CCN(CC)c1ccc(/C=N/NC(=O)c2ccc(O)cc2)cc1,"Protein smoothened (SMO, Homo sapiens, UniProt Q99835)",ligand displacement,,,,IC50,0.1 µM
Nc1c(S(=O)(=O)O)cc(Nc2ccc(Nc3nc(Cl)nc(Nc4cccc(S(=O)(=O)O)c4)n3)c(S(=O)(=O)O)c2)c2c1C(=O)c1ccccc1C2=O,"Pantothenate kinase 3 (PANK3, Homo sapiens, UniProt Q9H999)",enzyme activity,inhibitor,ATP luminescence,,IC50,1.3 µM
CC[C@H](C)[C@H](NC(=O)[C@H](CC(C)C)NC(=O)[C@H](Cc1c[nH]c2ccccc12)NC(=O)[C@H](CCCCN)NC(=O)[C@H](CC(C)C)NC(=O)[C@H](Cc1ccccc1)NC(=O)[C@H](CCC(=O)O)NC(=O)[C@H](CCC(N)=O)NC(=O)[C@@H](NC(=O)[C@H](C)NC(=O)[C@H](CC(C)C)NC(=O)[C@H](CC(=O)O)NC(=O)[C@H](CC(=O)O)NC(=O)[C@H](CC(C)C)NC(=O)[C@H](CC(C)C)NC(=O)[C@H](CCCCN)NC(=O)[C@H](CC(N)=O)NC(=O)[C@H](Cc1ccc(O)cc1)NC(=O)[C@H](CC(=O)O)NC(=O)[C@H](CO)NC(=O)[C@@H](NC(=O)[C@H](Cc1ccccc1)NC(=O)[C@@H](NC(=O)CNC(=O)[C@H](CC(=O)O)NC(=O)[C@H](C)NC(=O)[C@@H](N)Cc1c[nH]cn1)[C@@H](C)O)[C@@H](C)O)[C@@H](C)O)C(=O)N[C@@H](CC(N)=O)C(=O)N[C@@H](CCC(N)=O)C(=O)N[C@@H](CCCCN)C(=O)N[C@H](C(=O)N[C@H](C(=O)N[C@@H](CCC(N)=O)C(=O)O)[C@@H](C)O)C(C)C,GLP1R,reporter gene,agonist,luciferase,,EC50,0.0015 µM
CC(C)[C@@H]1NC(=O)[C@H](CO)NC(=O)[C@H](CO)NC(=O)[C@H](CO)N(C)C(=O)[C@H](CC(=O)O)NC(=O)[C@H](CO)NC(=O)[C@H](Cc2ccccc2)NC(=O)CSC[C@@H](C(=O)NCC(N)=O)NC(=O)[C@H](CC(N)=O)NC(=O)[C@H](CCCNC(=N)N)NC(=O)[C@H](Cc2ccc(-c3ccccc3)cc2)NC(=O)[C@H](Cc2ccc(-c3ccccc3)cc2)NC(=O)[C@H](CC(N)=O)NC(=O)[C@@H]2CCCN2C1=O,MDM4,ligand displacement,,TR-FRET,,IC50,0.835 µM
O=C(Nc1cccc(-c2ccn3c(CC4CC4)nnc3c2C(F)(F)F)c1)c1ccc(S(=O)(=O)F)cc1,"Metabotropic glutamate receptor 5 (GRM5, Homo sapiens, UniProt P41594)",calcium signal,agonist,,,EC50,> 50.1 µM
COc1ncccc1-c1cnn2ccc(N3CCN(C(=O)OC(C)C)CC3)nc12,"Glutamate NMDA receptor; GRIN1/GRIN2B (GRIN1/GRIN2B, Homo sapiens, UniProt Q05586+Q13224)",ion current,inhibitor,,,IC50,> 25 µM
CSCC[C@H](NC(=O)[C@H](CCC(=O)O)NC(=O)[C@@H]1CCCN1C(=O)[C@@H](NC(=O)[C@@H]1CCCN1)[C@@H](C)O)C(=O)N[C@@H](CCCNC(=N)N)C(=O)N[C@@H](CCC(=O)O)C(=O)N[C@@H](CCCCN)C(=O)N[C@@H](CC(C)C)C(=O)N[C@H]1CSSC[C@@H]2NC(=O)[C@@H](NC(=O)[C@H](CC(C)C)NC(=O)[C@@H](NC(=O)[C@H](CCC(N)=O)NC(=O)[C@H](CC(C)C)NC(=O)[C@H](CC(=O)O)NC(=O)[C@@H]3CCC(=O)N3)[C@@H](C)O)CSSC[C@H](NC(=O)CNC(=O)[C@H](CO)NC(=O)[C@H](CC(C)C)NC2=O)C(=O)N[C@@H]([C@@H](C)O)C(=O)N[C@@H](CCC(N)=O)C(=O)N[C@@H](CCC(N)=O)C(=O)N[C@@H](CC(=O)O)C(=O)N[C@@H](CC(C)C)C(=O)N[C@@H](CC(C)C)C(=O)N[C@@H]([C@@H](C)O)C(=O)N[C@@H](CC(C)C)C(=O)N[C@H](C(=O)N2CCC[C@H]2C(=O)N[C@@H](Cc2ccc(O)cc2)C(=O)O)CSSC[C@@H](C(=O)NCC(=O)NCC(=O)N2CCC[C@H]2C(=O)N[C@@H](CCCNC(=N)N)C(=O)N[C@@H](Cc2c[nH]c3ccccc23)C(=O)N[C@@H](CO)C(=O)N[C@H](C(=O)N[C@@H](CCC(=O)O)C(=O)N[C@@H](C)C(=O)O)[C@@H](C)O)NC(=O)[C@H](C(C)C)NC(=O)[C@H](CCCNC(=N)N)NC(=O)[C@H](C(C)C)NC(=O)[C@H](CC(C)C)NC(=O)[C@H](C)NC(=O)[C@H](CCCNC(=N)N)NC(=O)[C@H](C(C)C)NC(=O)[C@H](Cc2ccccc2)NC(=O)[C@H](Cc2c[nH]cn2)NC(=O)[C@H](Cc2c[nH]cn2)NC(=O)CNC1=O,"Relaxin receptor 2 (RXFP2, Homo sapiens, UniProt Q8WXD0)",ligand displacement in cells,,,,Ki,0.00363 µM
CC[C@H](C)[C@H](NC(=O)[C@H](CO)NC(=O)[C@H](CC(=O)O)NC(=O)[C@H](CC(C)C)NC(=O)[C@@H](NC(=O)[C@H](CCCCN)NC(=O)[C@H](CC(N)=O)NC(=O)[C@@H](NC(=O)[C@H](CC(=O)O)NC(=O)[C@H](CO)NC(=O)[C@@H](NC(=O)[C@H](Cc1ccccc1)NC(=O)[C@H](CO)NC(=O)CNC(=O)[C@H](CC(=O)O)NC(=O)[C@@H](NC(=O)[C@@H](N)Cc1c[nH]cn1)C(C)C)[C@@H](C)O)C(C)C)C(C)C)C(=O)N[C@@H](C)C(=O)N[C@@H](C)C(=O)N[C@@H](CCCCN)C(=O)N[C@@H](CCC(=O)O)C(=O)N[C@@H](Cc1ccc(O)cc1)C(=O)N[C@@H](CC(C)C)C(=O)N[C@@H](CCC(N)=O)C(=O)N[C@@H](Cc1c[nH]c2ccccc12)C(=O)N[C@H](C(=O)N[C@@H](CCSC)C(=O)N[C@@H](CC(N)=O)C(=O)N[C@@H](CO)C(=O)N[C@@H](CCCCN)C(=O)N[C@@H](C)C(=O)N[C@@H](CO)C(=O)NCC(=O)O)C(C)C,GLP1R,reporter gene,agonist,luciferase,,EC50,0.00364 µM
CC(C)[C@@H]1NC(=O)[C@H](CO)NC(=O)[C@H](CO)NC(=O)[C@H](CO)N(C)C(=O)[C@H](CC(=O)O)NC(=O)[C@H](CO)NC(=O)[C@H](Cc2ccccc2)NC(=O)CSC[C@@H](C(=O)NCC(N)=O)NC(=O)[C@H](CC(N)=O)NC(=O)[C@H](CCCNC(=N)N)NC(=O)[C@H](C)NC(=O)[C@H](Cc2ccc(-c3ccccc3)cc2)NC(=O)[C@H](CC(N)=O)NC(=O)[C@@H]2CCCN2C1=O,MDM4,ligand displacement,,TR-FRET,,Ki,> 8.88 µM
CCCC[C@@H](NC(=O)[C@@H](N)Cc1c(C)cc(O)cc1C)C(=O)NCC(=O)N[C@@H](Cc1ccc(F)cc1)C(=O)N(C)CCC[C@@]1(c2ccc(F)cc2)OCc2cc(C#N)ccc21,DRD3,ligand displacement,,radioligand,,Ki,2 µM
CC(CCc1ccccc1)NC(C)C(O)c1ccc(O)cc1 (stereo not shown),DRD3,ligand displacement,,radioligand,,IC50,1.29 µM
CO/N=C1\C[C@]2(C[C@@H]3C[C@@H](C/C=C(\C)C[C@@H](C)/C=C/C=C4\CO[C@@H]5[C@H](O)C(C)=C[C@@H](C(=O)O3)[C@]45O)O2)O[C@H](/C(C)=C/C(C)C)[C@H]1C,"Nuclear receptor subfamily 1 group I member 3 (Homo sapiens, UniProt Q14994)",reporter gene,antagonist,,,IC50,44.1 µM
CN(C)CCCN1c2ccccc2Sc2ccccc21,DRD3,ligand displacement,,radioligand,,IC50,0.075 µM
c1cc[c]([Sn]([c]2ccccc2)[c]2ccccc2)cc1,"Peroxisome proliferator-activated receptor gamma (PPARG, Homo sapiens, UniProt P37231)",reporter gene,agonist,luciferase,,EC50,0.02 µM
C[C@@H](NC(=O)[C@@H](N)Cc1ccc(O)cc1)C(=O)NCC(=O)N[C@@H](Cc1ccccc1)C(=O)N(C)CCC[C@@]1(c2ccc(F)cc2)OCc2cc(C#N)ccc21,DRD3,ligand displacement,,radioligand,,Ki,> 10 µM
CC[C@H](C)[C@H](NC(=O)[C@H](CC(=O)O)NC(=O)[C@H](CC(N)=O)NC(=O)[C@@H](NC(=O)[C@H](Cc1ccccc1)NC(=O)[C@H](CO)NC(=O)CNC(=O)[C@H](CC(=O)O)NC(=O)[C@H](C)NC(=O)[C@@H](N)Cc1c[nH]cn1)[C@@H](C)O)C(=O)N[C@@H](CC(N)=O)C(=O)N[C@@H](CCCCN)C(=O)N[C@H](C(=O)N[C@@H](CC(C)C)C(=O)N[C@@H](CC(=O)O)C(=O)N[C@H](C(=O)N[C@H](C(=O)N[C@@H](C)C(=O)N[C@@H](C)C(=O)N[C@@H](CCC(N)=O)C(=O)N[C@@H](CCC(=O)O)C(=O)N[C@@H](Cc1ccccc1)C(=O)N[C@@H](CC(C)C)C(=O)N[C@@H](CC(=O)O)C(=O)N[C@@H](Cc1c[nH]c2ccccc12)C(=O)N[C@H](C(=O)N[C@H](C(=O)N[C@@H](CC(N)=O)C(=O)N[C@H](C(=O)N[C@@H](CCC(N)=O)C(=O)N[C@H](C(=O)N[C@H](C(=O)N[C@@H](CCC(=O)O)C(=O)O)[C@@H](C)O)C(C)C)[C@@H](C)O)[C@@H](C)CC)C(C)C)[C@@H](C)CC)[C@@H](C)CC)C(C)C,GLP1R,reporter gene,agonist,luciferase,,EC50,0.0299 µM
C[C@H](N)Cn1ncc2ccc3c(c21)CCCO3,"5-hydroxytryptamine receptor 2C (Rattus norvegicus, UniProt P08909)",calcium signal,agonist,,,EC50,0.0157 µM
CC[C@H](C)[C@H](NC(=O)[C@H](Cc1ccccc1)NC(=O)[C@H](CC(=O)O)NC(=O)[C@H](CCCCN)NC(=O)[C@H](C)NC(=O)[C@H](C)NC(=O)[C@H](CCC(N)=O)NC(=O)CNC(=O)[C@H](CCC(=O)O)NC(=O)[C@H](CC(C)C)NC(=O)[C@H](Cc1ccc(O)cc1)NC(=O)[C@H](CO)NC(=O)[C@H](CO)NC(=O)[C@@H](NC(=O)[C@H](CC(=O)O)NC(=O)[C@H](CO)NC(=O)[C@@H](NC(=O)[C@H](Cc1ccc(O)cc1)NC(=O)[C@@H](NC(=O)CNC(=O)[C@H](CC(=O)O)NC(=O)[C@H](C)NC(=O)[C@@H](N)Cc1c[nH]cn1)[C@@H](C)O)[C@@H](C)O)[C@@H](C)CC)C(=O)N[C@@H](C)C(=O)N[C@@H](Cc1c[nH]c2ccccc12)C(=O)N[C@@H](CC(C)C)C(=O)N[C@@H](CCSC)C(=O)N[C@@H](CC(N)=O)C(=O)NCC(=O)N[C@@H](CCCNC(=N)N)C(=O)NCC(=O)O,GLP1R,reporter gene,agonist,luciferase,,EC50,0.000583 µM
CSc1nc(N[C@H](C(C)C)C2CC2)c2ncn([C@H]3[C@H](O)[C@H](O)[C@]4(CO)C[C@H]34)c2n1,DRD3,ligand displacement,,radioligand,,Ki,2.23 µM
